Screens (PubChem)
VLA-4 inh: inhibition in a human VLA-4 binding assay; 330,000 compounds, 0.2% hits; AID 2557; VLA-4 expressing cells, ligand binding flow cytometry; inhibition, % (about 7 µM as worked out from the volumes in the protocol); in the data active means inhibition above about 50%
MT1-MMP act inh: blocks activation of human MT1-MMP | GFP/RFP ratio change, % at 20 µM | HT1080 RFP-PRO-GFP cells, GFP/RFP ratio fluorescence, overnight; percent of plate control window, DMSO zero | 360,000 compounds, 0.061% hits | AID 651647;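 active means GFP/RFP ratio change of at least 30% with cell ATP level not reduced by more than half and red fluorescence within 50% of control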
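system = RFP-PRO-GFP reporter HT1080 cells | dosing = 20 µM single dose, 1% DMSO | timing = overnight cell settling, then overnight compound exposure, 37 °C, 5% CO2 | read-out basis = GFP/RFP fluorescence ratio | controls = DMSO and RFP-L50D-GFP cell wells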
Exocytosis inh: blocks lytic granule exocytosis; AID 651702; 360,000 compounds, 0.66% hits; inhibition, % at 10 µM; TALL-104 LAMP-1 surface exposure, flow cytometry; cells stimulated with thapsigargin and PMA;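 active means inhibition above about 55%, limit read from the data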
FGF22 binding: shifts melting point of recombinant human FGF22; Q9HCT0; recombinant FGF22 thermal shift, SYPRO orange fluorescence; percent of sucrose octasulfate shift, DMSO zero; activity (Tm shift, normalised), % at 9.99 µM; 340,000 compounds, 1.5% hits; AID 651658;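 active means mean Tm shift, scaled 0 neutral to 100 positive control, at about 1.3% or above, every replicate too, limit read from the data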
ABCB6 inh MLPCN: human ABCB6 transporter inhibition. K562-ABCB6 porphyrin accumulation, flow cytometry, 1 h; stronger effect = lower value. fluorescence ratio to DMSO, % at 10 µM. Q9NP58. 360,000 compounds, 0.19% hits;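 active means fluorescence ratio to DMSO below 75%, the collection mean minus 3 SD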;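 further: signal is porphyrin accumulated inside mitochondria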
Target sequence (Q9NP58 whole entry, looked up): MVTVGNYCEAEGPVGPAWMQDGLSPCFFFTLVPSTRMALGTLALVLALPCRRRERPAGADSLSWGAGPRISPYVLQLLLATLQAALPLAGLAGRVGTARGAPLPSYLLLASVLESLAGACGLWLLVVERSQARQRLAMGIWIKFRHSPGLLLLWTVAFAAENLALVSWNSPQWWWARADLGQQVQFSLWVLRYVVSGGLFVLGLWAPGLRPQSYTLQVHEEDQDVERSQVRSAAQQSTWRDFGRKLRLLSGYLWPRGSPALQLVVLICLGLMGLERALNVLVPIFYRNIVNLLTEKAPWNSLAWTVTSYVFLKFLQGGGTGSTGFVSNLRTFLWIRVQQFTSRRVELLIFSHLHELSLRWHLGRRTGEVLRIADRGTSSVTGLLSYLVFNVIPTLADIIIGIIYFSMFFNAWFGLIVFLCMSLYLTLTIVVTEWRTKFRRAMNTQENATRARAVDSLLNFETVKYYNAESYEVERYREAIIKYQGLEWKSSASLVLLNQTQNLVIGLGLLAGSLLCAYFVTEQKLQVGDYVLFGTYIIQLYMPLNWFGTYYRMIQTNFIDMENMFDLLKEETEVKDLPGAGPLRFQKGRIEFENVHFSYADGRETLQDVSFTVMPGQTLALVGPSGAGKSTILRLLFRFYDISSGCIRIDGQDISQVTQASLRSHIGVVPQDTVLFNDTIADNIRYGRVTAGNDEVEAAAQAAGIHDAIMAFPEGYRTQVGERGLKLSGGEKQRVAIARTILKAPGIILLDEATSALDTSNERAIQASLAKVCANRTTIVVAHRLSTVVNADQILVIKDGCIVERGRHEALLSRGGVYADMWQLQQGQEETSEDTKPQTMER
DAGLB inhibitor: blocks human DAGLB lipase activity; Q8NCG7; inhibition, % at 5.17 µM; 340,000 compounds, 0.059% hits; HEK293T DAGLB membrane lysate, EnzChek fluorogenic substrate; in the data active means inhibition above about 34%
Of the large screens only hits and unclear results are named; the others gave an inactive call. An excerpt weighted towards active compounds, which were near 2% of everything screened.

C[C@H]1CCCCO[C@@H](CN(C)Cc2ccccc2)[C@@H](C)CN([C@@H](C)CO)C(=O)c2cc(NC(=O)Nc3ccc(C(F)(F)F)cc3)ccc2O1	none (no result: VLA-4 inh, MT1-MMP act inh, Exocytosis inh, ABCB6 inh MLPCN, DAGLB inhibitor)
c1ccc(-c2csc(-n3cccn3)n2)cc1	FGF22 binding 43.5
C/C=C/c1ccc2c(c1)O[C@@H](CN(C)C(=O)Nc1cc(F)ccc1F)[C@H](C)CN([C@@H](C)CO)S2(=O)=O	none (no result: VLA-4 inh, MT1-MMP act inh, Exocytosis inh, ABCB6 inh MLPCN, DAGLB inhibitor)
Cn1cc(-c2ccc(Cl)cc2)cc(C#N)c1=O	FGF22 binding 43
C[C@H](CO)N1C[C@H](C)[C@H](CN(C)S(=O)(=O)c2cccs2)Oc2c(NC(=O)c3ccncc3)cccc2C1=O	none (no result: VLA-4 inh, MT1-MMP act inh, Exocytosis inh, ABCB6 inh MLPCN, DAGLB inhibitor)
CC(=O)N1CCN(CC(=O)Nc2ccc(C)c(S(=O)(=O)N(C)C)c2)CC1	FGF22 binding 43
C[C@@H]1CCCCO[C@@H](CN(C)C(=O)Nc2ccc(F)cc2)[C@H](C)CN([C@@H](C)CO)C(=O)c2cc(NC(=O)Nc3ccc(C(F)(F)F)cc3)ccc2O1	FGF22 binding 1.4 (no result: VLA-4 inh, MT1-MMP act inh, Exocytosis inh, ABCB6 inh MLPCN, DAGLB inhibitor)
O=C(Nc1ccccc1F)N1C[C@@H]2[C@H](c3ccccc31)[C@@H](CO)N2C(=O)c1ccccn1	none (no result: VLA-4 inh, MT1-MMP act inh, Exocytosis inh, ABCB6 inh MLPCN, DAGLB inhibitor)
O=C(C[C@@H]1C=C[C@@H](NC(=O)c2ccc3c(c2)OCO3)[C@H](CO)O1)NCc1ccc(F)cc1	none (no result: VLA-4 inh, MT1-MMP act inh, Exocytosis inh, ABCB6 inh MLPCN, DAGLB inhibitor)
Cc1cc(C)nc(NS(=O)(=O)c2ccccc2)n1	none (no result: FGF22 binding)
CCNC(=O)COC(=O)CCC(=O)c1cccs1	none
O=C(COc1ccccc1C(=O)O)Nc1ccc(SC(F)F)cc1	FGF22 binding 43
COc1ccc(N(C(=O)CCl)C(C(=O)NCCc2ccccc2)c2cccs2)cc1Cl (centres undefined)	ABCB6 inh MLPCN 25.0
CCC(=O)N1CC(=O)N2[C@@H](CO)[C@H](c3ccc(C#Cc4cccnc4)cc3)[C@@H]2C1	none (no result: VLA-4 inh, MT1-MMP act inh, Exocytosis inh, ABCB6 inh MLPCN, DAGLB inhibitor)
CCCC#Cc1cnc2c(c1)C(=O)N([C@@H](C)CO)C[C@@H](C)[C@@H](CN(C)C(=O)Cc1cccnc1)O2	none (no result: VLA-4 inh, MT1-MMP act inh, Exocytosis inh, ABCB6 inh MLPCN, DAGLB inhibitor)
CCCCCCN1C[C@H](O)[C@@H](n2cc(C3CC3)nn2)C[C@@H]1c1ccc(C)cc1	FGF22 binding 44 (no result: VLA-4 inh)
CCN(CC)C(=O)C(=O)c1cn(CC(=O)NCC2CCCO2)c2ccccc12 (centres undefined)	FGF22 binding 44
C[C@@H]1CCCCO[C@H](CN(C)C(=O)c2ccccc2)[C@@H](C)CN([C@H](C)CO)C(=O)c2cc(NC(=O)C3CCCCC3)ccc2O1	none (no result: VLA-4 inh, MT1-MMP act inh, Exocytosis inh, ABCB6 inh MLPCN, DAGLB inhibitor)
CCn1c(O)c(C=Nc2ccccc2)sc1=S	none (no result: MT1-MMP act inh, Exocytosis inh, ABCB6 inh MLPCN, DAGLB inhibitor)
O=C(CSc1nc2ncc(Cl)cc2[nH]1)Nc1cccc(F)c1	none
CC(C)CN1CCN(Cc2cccn2-c2cccnc2)CC1CCO (centres undefined)	FGF22 binding 43
C[C@H](CO)N1C[C@H](C)[C@@H](CN(C)Cc2ccc3c(c2)OCO3)OCCCC[C@H](C)Oc2ccc(NC(=O)Cc3ccccc3)cc2C1=O	none (no result: VLA-4 inh, MT1-MMP act inh, Exocytosis inh, ABCB6 inh MLPCN, DAGLB inhibitor)
COc1ccc(CCNC(=O)CCCn2c(=S)[nH]c3ccsc3c2=O)cc1OC	FGF22 binding 43 (no result: VLA-4 inh)
COc1ccc(Cl)cc1C(=O)NNC(=O)CSc1nnc2ccccn12	FGF22 binding 44.3
O=C([C@H]1[C@H](CO)[C@H]2Cn3c(cccc3=O)[C@H]2N1CC1CC1)N1CCc2ccccc2C1	none (no result: VLA-4 inh, MT1-MMP act inh, Exocytosis inh, ABCB6 inh MLPCN, DAGLB inhibitor)
CC(C)(C)c1ccc(-c2nc3[nH]c(=O)cc(NC(=O)c4ccco4)n3n2)cc1	FGF22 binding 14
O=c1cc(-c2ccccc2[N+](=O)[O-])oc2ccccc12	FGF22 binding 43
CC(C)(C)OC(=O)N1CCC[C@H]1C(=O)N1CCC[C@H]1C(=O)NCc1ccc(F)cc1F	none (no result: VLA-4 inh, DAGLB inhibitor)
CCN(C[C@H]1N[C@@](Cc2ccccc2)(C(=O)OC)[C@H]2C(=O)N(Cc3ccccc3)C(=O)[C@@H]12)S(=O)(=O)c1ccc(C(F)(F)F)cc1	none
Cc1ccc(S(=O)(=O)N(CC(=O)N/N=C/c2ccccc2C(=O)O)c2cc(Cl)cc(Cl)c2)cc1	FGF22 binding 43.1
Cc1cc(-c2nnc(SCC(=O)c3ccc(Cl)cc3)o2)no1	FGF22 binding 43.9
Cc1nn(Cc2ccc(F)cc2)c2sc(C(=O)Nc3nccs3)cc12	FGF22 binding 44
Cc1cccc(NC(=O)C(=O)N/N=C/c2ccncc2)c1	FGF22 binding 43
Cc1cc(C)cc(NC(=O)CSc2nnc(Cn3c(=O)sc4ccccc43)n2C)c1	FGF22 binding 43
CCOC(=O)c1cc(-c2ccc(F)cc2)n(CC(=O)NC(C)CC)c1C (centres undefined)	FGF22 binding 43
C[C@H]1CCCCO[C@H](CN(C)C(=O)Nc2ccc(F)cc2)[C@@H](C)CN([C@@H](C)CO)C(=O)c2cc(NC(=O)Nc3ccc(C(F)(F)F)cc3)ccc2O1	FGF22 binding 1.6 (no result: VLA-4 inh, MT1-MMP act inh, Exocytosis inh, ABCB6 inh MLPCN, DAGLB inhibitor)
CNCCOc1nc(N2CCOCC2)nc(C)c1[N+](=O)[O-]	none
Cc1c(C)c(C)c2[nH]c(-c3ccc4c(c3)OCO4)nc2c1C	Exocytosis inh 61 (no result: FGF22 binding)
CC1=Nc2cc(C(=O)NCCCOC(C)C)ccc2Sc2ccccc21	FGF22 binding 43
CCN1CCN(CC(=O)N2N=C(c3cccs3)CC2c2ccc(OC)cc2)C(=O)C1=O (centres undefined)	FGF22 binding 43
COc1ccc(CN(C)C[C@@H]2Oc3ccc(NC(=O)NC4CCCCC4)cc3CC(=O)N([C@H](C)CO)C[C@H]2C)cc1	none (no result: VLA-4 inh, MT1-MMP act inh, Exocytosis inh, ABCB6 inh MLPCN, DAGLB inhibitor)
C=CCn1c(SCC(=O)Nc2ccccc2C)nc2sc(C)c(C)c2c1=O	ABCB6 inh MLPCN 73 (no result: FGF22 binding)
Fc1ccc(-c2nc3c(-c4ccc(F)cc4)cnn3cc2CCN2CCOCC2)cc1	FGF22 binding 43
COc1cc(OC)c(NC(=O)CC2SC(N)=NC2=O)cc1Cl (centres undefined)	none (no result: VLA-4 inh)
O=S(=O)(c1ccc2nnn(O)c2c1)N1CCOCC1	none
COc1ccccc1C(=O)NNC(=O)c1ccccc1F	FGF22 binding 44
Cc1cccc(NC(=S)NC(=O)c2oc3ccccc3c2C)n1	FGF22 binding 43
CCC(=O)/C=C1/Sc2ccc(OC)cc2N1CCO	FGF22 binding 43
COc1ccc(CNC(=O)C[C@H]2C=C[C@H](NS(=O)(=O)c3cccc(OC)c3)[C@@H](CO)O2)cc1	none (no result: VLA-4 inh, MT1-MMP act inh, Exocytosis inh, ABCB6 inh MLPCN, DAGLB inhibitor)
CS(=O)(=O)Nc1ccc2c(c1)[C@H]1C[C@H](CC(=O)NCC3CC3)O[C@@H](CO)[C@H]1O2	none (no result: VLA-4 inh, MT1-MMP act inh, Exocytosis inh, ABCB6 inh MLPCN, DAGLB inhibitor)
CNc1ccc(C2(O)C(=O)c3ccccc3C2=O)cc1	FGF22 binding 43.0
C[C@H](CO)N1C[C@H](C)[C@@H](CN(C)Cc2ccc(Oc3ccccc3)cc2)Oc2ccc(NC(=O)Nc3ccccc3)cc2CC1=O	none (no result: VLA-4 inh, MT1-MMP act inh, Exocytosis inh, ABCB6 inh MLPCN, DAGLB inhibitor)
CCCNC(=O)[C@@H]1[C@@H](CO)[C@@H]2Cn3c(ccc(-c4ccccc4F)c3=O)[C@@H]2N1CC1CC1	none (no result: VLA-4 inh, MT1-MMP act inh, Exocytosis inh, ABCB6 inh MLPCN, DAGLB inhibitor)
CC[C@@H]1C=C(C(=O)O)[C@H](c2ccc(Br)cc2)N1S(=O)(=O)c1ccc(C)cc1	none
CC1=NN(c2nc(N)nc(/C(C#N)=C/c3ccc([N+](=O)[O-])o3)n2)C(C)(C)C1	Exocytosis inh 83 (no result: VLA-4 inh)
C[C@@H]1CN([C@H](C)CO)C(=O)c2cc(NS(C)(=O)=O)ccc2O[C@H]1CN(C)CC1CCCCC1	none (no result: VLA-4 inh, MT1-MMP act inh, Exocytosis inh, ABCB6 inh MLPCN, DAGLB inhibitor)
CCN(CC)C(=O)C1=C(C)N(Cc2ccccc2)C(=O)C(CC(=O)NCc2ccco2)C1 (centres undefined)	FGF22 binding 43.1 (no result: VLA-4 inh)
COc1cccc(OCC(=O)N(C)Cc2nc(-c3cccc(C)c3)no2)c1	none
Cc1noc(C)c1NC(=O)N(C)C[C@H]1OCCCC[C@H](C)Oc2ccc(NC(=O)NC3CCCCC3)cc2C(=O)N([C@@H](C)CO)C[C@@H]1C	FGF22 binding 1.4 (no result: VLA-4 inh, MT1-MMP act inh, Exocytosis inh, ABCB6 inh MLPCN, DAGLB inhibitor)
C[C@H](CO)N1C[C@H](C)[C@@H](CN(C)S(=O)(=O)c2cccs2)OCCCC[C@H](C)Oc2ccc(NS(=O)(=O)c3ccc(Cl)cc3)cc2C1=O	none (no result: VLA-4 inh, MT1-MMP act inh, Exocytosis inh, ABCB6 inh MLPCN, DAGLB inhibitor)
